Screening results: PubChem BioAssay, several laboratories
An excerpt weighted towards active compounds, which were near 4.2% of everything screened.
hERG rescue = hERG rescue from dofetilide block, primary screen, cell-based, CHO-hERG, FluxOR thallium flux, dofetilide IC70. Voltage-gated inwardly rectifying potassium channel KCNH2 (Homo sapiens), Q12809. dofetilide IC70 present. activation (rescue from dofetilide block), less the hit threshold, % at 10 µM. 0.51% of 310,000 active;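 active = activation above the mean of controls blocked by dofetilide plus 5 SD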;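 note: thallium influx through hERG after potassium depolarization seen as dye fluorescence rise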
Target sequence (Q12809 whole entry, looked up): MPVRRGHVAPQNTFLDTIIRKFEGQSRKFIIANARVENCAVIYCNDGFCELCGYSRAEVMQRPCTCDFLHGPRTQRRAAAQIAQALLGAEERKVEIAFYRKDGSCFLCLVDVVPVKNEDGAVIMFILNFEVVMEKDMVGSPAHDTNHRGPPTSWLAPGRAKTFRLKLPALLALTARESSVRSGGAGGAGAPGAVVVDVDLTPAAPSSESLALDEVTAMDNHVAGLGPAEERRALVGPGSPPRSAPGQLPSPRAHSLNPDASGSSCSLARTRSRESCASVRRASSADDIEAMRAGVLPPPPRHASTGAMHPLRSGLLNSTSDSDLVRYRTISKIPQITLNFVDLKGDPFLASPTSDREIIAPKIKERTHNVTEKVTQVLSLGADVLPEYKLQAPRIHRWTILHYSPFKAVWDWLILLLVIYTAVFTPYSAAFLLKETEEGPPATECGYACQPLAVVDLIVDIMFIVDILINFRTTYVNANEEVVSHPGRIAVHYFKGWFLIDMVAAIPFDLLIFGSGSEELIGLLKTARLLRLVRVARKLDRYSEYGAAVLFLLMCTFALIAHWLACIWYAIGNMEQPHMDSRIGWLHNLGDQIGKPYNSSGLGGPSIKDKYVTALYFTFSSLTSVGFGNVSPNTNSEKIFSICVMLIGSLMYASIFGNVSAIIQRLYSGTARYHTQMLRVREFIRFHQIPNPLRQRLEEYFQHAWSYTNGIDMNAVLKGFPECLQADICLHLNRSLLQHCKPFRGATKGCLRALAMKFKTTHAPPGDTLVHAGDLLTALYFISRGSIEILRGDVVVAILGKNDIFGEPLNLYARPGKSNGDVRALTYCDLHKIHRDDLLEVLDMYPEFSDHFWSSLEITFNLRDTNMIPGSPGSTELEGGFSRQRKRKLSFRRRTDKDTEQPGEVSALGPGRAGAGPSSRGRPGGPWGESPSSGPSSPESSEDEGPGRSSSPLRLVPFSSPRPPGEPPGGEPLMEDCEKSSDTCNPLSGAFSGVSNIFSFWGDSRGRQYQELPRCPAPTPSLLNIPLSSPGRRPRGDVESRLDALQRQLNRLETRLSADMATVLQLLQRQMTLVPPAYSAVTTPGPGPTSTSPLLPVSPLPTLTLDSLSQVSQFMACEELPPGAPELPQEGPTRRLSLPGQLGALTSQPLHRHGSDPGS
KCNQ1 act = potentiators or activators of KCNQ1 channel, primary screen, cell-based, thallium flux, high-throughput; CHO-K1 KCNQ1, thallium flux FluxOR fluorescence; stronger effect = higher value; B-score at 10 µM; 0.35% of 310,000 active;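 active = fluorescence ratio B-score, a plate-corrected score, at least three library SD, with initial intensity B-score within 5 SD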
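assay system = CHO-K1 cells stably expressing KCNQ1 | medium = assay buffer, equal DMSO in all wells | timing = 37 °C overnight plating, 90-min dark dye load, 20-min compound pretreatment | measured by = kinetic FluxOR thallium fluorescence, 10-s 1-Hz baseline, 110-s post-stimulus read | measure = fluorescence change relative to baseline, converted to B score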
Cl transport mod = KCC2 cotransporter modulators, thallium flux, primary screen, cell-based, HEK293 KCC2, FluoZin-2 fluorescence, MLSMR; 2.2% of 190,000 active; Solute carrier family 12 member 5 (Homo sapiens), Q9H2X9; B-score of Tl+ flux slope (higher = more flux/activation; lower = inhibition) at 10 µM; KCC2 cells, thallium flux FluoZin-2 fluorescence; AID 1456, 2008;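 active = thallium flux slope and its plate-corrected score both differing from the plate sample mean at a set confidence after two filtering rounds, in either direction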;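 note: slope of fluorescence scaled to starting intensity during 10 to 20 s after thallium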
KCNQ1 block = inhibitors of human KCNQ1 channel, primary screen, cell-based, thallium flux, high-throughput; 1.3% of 310,000 active; CHO-K1 KCNQ1, FluxOR thallium flux fluorescence; stronger effect = higher value; AID 2642, 2010; B-score at 10 µM; Potassium voltage-gated channel subfamily KQT member 1 (Homo sapiens), P51787;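 active = compounds whose thallium flux B-score, printed positive for inhibition, exceeds three library SD while starting fluorescence stays within three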;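 note: channel opened by potassium depolarization with thallium stimulus after 20 min compound exposure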
AI-2 QS modul = Vibrio harveyi AI-2 quorum sensing modulators, primary screen, JMH597 strain, luminescence/OD600 ratio; activity change, % at 7.5 µM; 0.4% of 300,000 active; AID 2094, 2009; Vibrio harveyi JMH597 AI-2 luminescence/OD600 ratio, 9 h; stronger effect = lower value; strain lacks LuxN and CqsS sensors; 0 = neutral-control median; in the data active = activity change below about -75%, passing the limit was not always enough; inconclusive = no clear call, values can overlap the other calls;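 note: luminescence divided by OD600 gain over 9 h not by final OD600 alone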
SUMO Mot1 rescue = yeast Mot1-301 growth rescue at high temperature, primary screen, SUMOylation pathway inhibitor project, S. cerevisiae, ATP luminescence, 38.5C. S. cerevisiae Mot1-301 growth rescue; percent above DMSO median, 100 means doubled. growth rescue, % at 18.8 µM. 1% of 320,000 active;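 active = every valid replicate shows activation above 250% relative to neutral control wells; inactive = the rest, any valid replicate at or below 250%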;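 note: OY570 slx delta 5 strain wells were the positive control but not used for scaling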
JMH597 growth rt = Vibrio harveyi growth inhibition, confirmation, counter-screen for AI-2 quorum sensing project, JMH597 strain, OD600 absorbance; shares compounds with AI-2 QS modul; 9 h; lacks LuxN and CqsS sensors; growth inhibition, % at 7.5 µM; 1% of 750 active; AID 2726, 2010;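 active = every replicate shows growth inhibition above 50%; inconclusive = at least half, but not all, replicates pass that cutoff; inactive = fewer than half of replicates pass it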
BB721 lum counter = luminescence inhibition in constitutive-on V. harveyi, confirmation, counter-screen for LuxS inhibitor project, strain BB721, luminescence readout; shares compounds with AI-2 QS modul; Vibrio harveyi BB721 luminescence, 9 h; inhibition, % at 7.5 µM; 95% of 750 active; AID 2727, 2010;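 active = inhibition above about 80% in every replicate, not just on average, limit read from the data; inconclusive = at least half of replicates past the limit, but not all; inactive = fewer than half of replicates past the limit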
BB721 growth = growth inhibition of V. harveyi BB721, confirmation, cytotoxicity control for AI-2 quorum sensing inhibitors, strain BB721, absorbance OD600 | shares compounds with AI-2 QS modul | Vibrio harveyi BB721 growth, 9 h | growth inhibition, % at 7.5 µM | 3% of 750 active;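 active = every replicate shows growth inhibition above 50%; inconclusive = at least half but not all replicates above 50% inhibition; inactive = under half of replicates above 50% inhibition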
AI-2 QS JMH597 = Vibrio harveyi AI-2 signaling luminescence modulation – JMH597 strain, confirmation | shares compounds with AI-2 QS modul | Vibrio harveyi JMH597 AI-2 quorum sensing luminescence, 9 h; luxN and CqsS knockout, AI-2 only | inhibition, % at 7.5 µM | 97% of 750 active | AID 2736, 2010;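 active = every replicate shows more than 75% inhibition of signal versus neutral control wells; inconclusive = half to three quarters of replicates exceed 75% inhibition; inactive = fewer than half of replicates exceed 75% inhibition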
KCNQ1 block val = KCNQ1 potassium channel inhibitors, confirmation, cell-based, Tl flux, duplicate | shares compounds with KCNQ1 block | KCNQ1 cell line, FluxOR thallium flux fluorescence | inhibition, % at 10 µM | 93% of 1,600 active;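 active = primary screen active, with duplicate mean exceeding buffer control mean plus 3 SD of buffer wells, cut at about 28% in these data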;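 note: 0% = buffer control ratio and 100% = XE991 inhibitor control ratio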
CHO KCNQ1 ctr = thallium flux effects in parental CHO cells, counter-screen for KCNQ1 inhibitor project, cell-based, Tl flux; shares compounds with KCNQ1 block; parental CHO-K1, FluxOR thallium flux fluorescence ratio; stronger effect = lower value; zero means no signal rise above baseline; fluorescence ratio (Tl flux) at 10 µM; 21% of 1,600 active;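 active = mean of duplicate thallium-flux fluorescence ratios in parental host cells more than 5 SD below the buffer control mean, cut at about 0.38 in these data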;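 note: ratio is peak minus minimum fluorescence divided by baseline fluorescence; actives read low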
KCNQ2 spec = KCNQ2 channel inhibition, selectivity assay for KCNQ1 inhibitor project, cell-based; shares compounds with KCNQ1 block; inhibition, % at 10 µM; KCNQ2 cells, FluxOR thallium flux fluorescence; 71% of 1,600 active;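 active = mean percent inhibition of the KCNQ2 thallium signal more than 5 SD above the buffer-only control wells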;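 note: KCNQ2 expressed in CHO cells; 0% = buffer control wells and 100% = XE-991 inhibitor control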
KCNQ1 KCNE1 spec = KCNQ1/KCNE1 channel inhibition, selectivity assay for KCNQ1 inhibitor project, CHO-K1 cells, thallium flux, FluxOR | inhibition, % at 10 µM | FluxOR thallium flux fluorescence | shares compounds with KCNQ1 block | 77% of 1,600 active;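 active = mean percent inhibition of duplicate wells above the buffer-only control mean plus 3 SD of those controls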;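 note: 0% = buffer only wells and 100% = XE-991 inhibitor control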
Numbers without * were called inactive.

What do the screens show for `O=C(Nc1ccc(Oc2ccc3ccccc3c2)cc1)c1ccco1`?
hERG rescue: -23; KCNQ1 act: inactive; Cl transport mod: -2.9; KCNQ1 block: 14*; AI-2 QS modul: -96*; SUMO Mot1 rescue: 6; JMH597 growth rt: 31; BB721 lum counter: 99*; BB721 growth: 102*; AI-2 QS JMH597: 99*; KCNQ1 block val: 150*; CHO KCNQ1 ctr: 0.35*; KCNQ2 spec: inactive; KCNQ1 KCNE1 spec: 186%*

What do the screens show for `CCc1ccc(OCC(=O)Nc2ccc(S(=O)(=O)Nc3ccccn3)cc2)cc1`?
hERG rescue: -9; KCNQ1 act: inactive; KCNQ1 block: inactive; AI-2 QS modul: -85*; SUMO Mot1 rescue: -3; JMH597 growth rt: -2; BB721 lum counter: 89*; BB721 growth: -29; AI-2 QS JMH597: 96*

Results for CCCC(=O)NC(=S)Nc1ccccc1F ?
hERG rescue: -8; KCNQ1 act: inactive; Cl transport mod: 1.6; KCNQ1 block: inactive; AI-2 QS modul: -85*; SUMO Mot1 rescue: 170; JMH597 growth rt: 21; BB721 lum counter: 92*; BB721 growth: 24; AI-2 QS JMH597: 87*

Results for CC(C)=CC(=O)OCC(=O)Nc1ccc(SC(F)F)cc1 ?
hERG rescue: -8; KCNQ1 act: inactive; Cl transport mod: -1.1; KCNQ1 block: inactive; AI-2 QS modul: -87*; SUMO Mot1 rescue: -8; JMH597 growth rt: 19; BB721 lum counter: 93*; BB721 growth: -3; AI-2 QS JMH597: 96*

How did COc1cc(/C=N/NC(=O)Cn2nnc3ccccc32)ccc1O do in these assays?
hERG rescue: -6; KCNQ1 act: inactive; Cl transport mod: -0.48; KCNQ1 block: inactive; AI-2 QS modul: -87*; SUMO Mot1 rescue: 6; JMH597 growth rt: -25; BB721 lum counter: 94*; BB721 growth: -29; AI-2 QS JMH597: 96*

How did CCOC(=O)C1=C(C)N=C2SCCC(=O)N2C1c1ccc(C(=O)OC)cc1 (configuration not stated) do in these assays?
hERG rescue: -8; KCNQ1 act: inactive; KCNQ1 block: inactive; AI-2 QS modul: 35; SUMO Mot1 rescue: 9

What do the screens show for `NC(=O)CSc1nc(-c2ccccc2Cl)ns1`?
hERG rescue: -9; KCNQ1 act: inactive; Cl transport mod: 0.026; KCNQ1 block: inactive; AI-2 QS modul: 19; SUMO Mot1 rescue: 17

How did Cc1ccc(SCc2nc3ncccn3c2Br)cc1 do in these assays?
hERG rescue: -6; KCNQ1 act: inactive; Cl transport mod: -1.1; KCNQ1 block: inactive; AI-2 QS modul: 35; SUMO Mot1 rescue: -10

What do the screens show for `Cc1cccc(CSc2nnc(-c3ccccn3)n2N)c1`?
hERG rescue: -10; KCNQ1 act: inactive; KCNQ1 block: inactive; AI-2 QS modul: -90*; SUMO Mot1 rescue: 0; JMH597 growth rt: -4; BB721 lum counter: 92*; BB721 growth: 3; AI-2 QS JMH597: 94*

What do the screens show for `COC(=O)NNC(=O)COc1cc(C)ccc1C`?
hERG rescue: -5; KCNQ1 act: inactive; Cl transport mod: 1.1; KCNQ1 block: inactive; AI-2 QS modul: 21; SUMO Mot1 rescue: -1

Results for O=C(CCc1ccccc1)Nc1cc(Cl)ccc1O ?
hERG rescue: -8; KCNQ1 act: inactive; Cl transport mod: 0.18; KCNQ1 block: 9*; AI-2 QS modul: -97*; SUMO Mot1 rescue: 10; JMH597 growth rt: 47; BB721 lum counter: 100*; BB721 growth: 46; AI-2 QS JMH597: 100*; KCNQ1 block val: 63*; CHO KCNQ1 ctr: 0.47; KCNQ2 spec: inactive; KCNQ1 KCNE1 spec: 90%*

How did O=C(C1CCCN(S(=O)(=O)c2ccc(Br)cc2)C1)N1CCN(Cc2ccccc2)CC1 (configuration not stated) do in these assays?
hERG rescue: -4; KCNQ1 act: inactive; KCNQ1 block: inactive; AI-2 QS modul: 29; SUMO Mot1 rescue: -1

How did CC(C)COc1ccc(/C(=N/O)c2ccccc2)cc1 do in these assays?
hERG rescue: -1; KCNQ1 act: inactive; Cl transport mod: -0.059; KCNQ1 block: inactive; AI-2 QS modul: -85*; SUMO Mot1 rescue: -10; JMH597 growth rt: 20; BB721 lum counter: 94*; BB721 growth: 27; AI-2 QS JMH597: 95*
